# Source: PubChem BioAssay
# RanGTP-Imp inh = inhibitors of RanGTP-importin-beta interaction, primary screen, biochemical, FRET, CFP-Ran, YFP-importin-beta, homogeneous; Ran GTPase (GTP-bound) - importin-beta complex; cell-free CFP-Ran/YFP-importin-beta FRET ratio; inhibition, % (test concentration not listed); 300,000 tested, 1.1% active; AID 2216, 2009;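 active = more than half of the replicate wells show a fall in the fluorescence ratio signal beyond about 16%, limit read from the data, passing the limit was not always enough; inconclusive = exactly half of the replicate wells pass the set limit; inactive = fewer than half of replicates pass the limit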
# Hck-Nef inh = inhibitors of Nef-activated human Hck kinase, primary screen, biochemical, Z-Lyte FRET, 384-well, Hck-YEEI | AID 463187, 2010 | 220,000 tested, 0.68% active | inhibition, % at 20 µM | Tyrosine-protein kinase HCK (Homo sapiens), P08631 | Recombinant Hck-YEEI plus Nef, Z-Lyte FRET kinase assay;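 active = Hck-Nef kinase inhibition above about 50%, limit read from the data; inactive = inhibition below that limit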
# Target sequence (P08631 whole entry, looked up): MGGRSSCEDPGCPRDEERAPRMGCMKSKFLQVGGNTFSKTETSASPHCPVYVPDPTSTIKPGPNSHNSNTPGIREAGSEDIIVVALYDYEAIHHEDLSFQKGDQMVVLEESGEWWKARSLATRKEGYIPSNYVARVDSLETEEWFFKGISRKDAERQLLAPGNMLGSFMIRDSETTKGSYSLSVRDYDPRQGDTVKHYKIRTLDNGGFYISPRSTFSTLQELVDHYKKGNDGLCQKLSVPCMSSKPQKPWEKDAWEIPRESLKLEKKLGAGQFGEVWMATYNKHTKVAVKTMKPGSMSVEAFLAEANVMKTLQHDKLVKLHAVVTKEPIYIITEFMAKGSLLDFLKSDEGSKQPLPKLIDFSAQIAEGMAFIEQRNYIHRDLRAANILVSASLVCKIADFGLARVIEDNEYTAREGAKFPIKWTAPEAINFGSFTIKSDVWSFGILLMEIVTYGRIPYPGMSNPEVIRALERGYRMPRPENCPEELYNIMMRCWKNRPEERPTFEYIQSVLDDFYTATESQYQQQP
# CaV13 ICDI inh = Primary screen for inhibitors of IQ motif and Ca2+-dependent inactivation inhibitor domain binding in CACNA1D, Förster resonance energy transfer in living cells, …; HEK cells, CFP/YFP FRET ICDI-IQ, plate reader, 10 min; percent FRET-ratio fall versus neutral wells; AID 743397; 340,000 tested, 0.098% active; inhibition, % at 12.3 µM;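 active = mean replicate inhibition of at least 30% and at least 1% of replicates passing that level; inconclusive = only one of the two criteria is met; inactive = neither criterion is met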
# Runt-CBFb FRET = inhibitors of RUNX1 Runt–CBFb binding, primary screen, biochemical, FRET, Cerulean-Runt, Venus-CBFb, uHTS | Runt-related transcription factor 1 (Homo sapiens) + Core-binding factor subunit beta … | Cerulean-Runt/Venus-CBFb FRET ratio 530/480, 1 h | AID 1496, 2009 | inhibition, % at 20 µM | 220,000 tested, 0.46% active;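 active = inhibition over about 50% at 20 µM in the single-dose screen, limit read from the data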
#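 test system = Cerulean-Runt domain fusion protein, energy donor | probe or stimulus = Venus-CBFb binding partner, 100 nM | incubation = two 1 h room-temperature incubations shielded from light | detection = fluorescence energy transfer, 422 nm excitation, 530/480 nm emission | measure = loss of energy transfer signal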
# Runt-SMMHC FRET = inhibitors of RUNX1 Runt–CBFb-SMMHC binding, primary screen, biochemical, FRET, Cerulean-Runt, Venus-CBFb-SMMHC, uHTS; inhibition, % at 20 µM; Cerulean-Runt/Venus-CBFb-SMMHC FRET ratio 530/480, 1 h; 220,000 tested, 0.74% active;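 active = mean inhibition across duplicate retests at 20 µM reaching about 50%, limit read from the data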;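 also: inhibitors lower the FRET ratio by blocking Runt binding to CBFb-SMMHC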
# A number is an active result; . = inactive; ? = inconclusive; / = not tested or not shown; + = active, no number. In the library only some 1.5% were active in any assay of this set; here they are far more common.
SMILES,RanGTP-Imp inh,Hck-Nef inh,CaV13 ICDI inh,Runt-CBFb FRET,Runt-SMMHC FRET
COc1ccc(-n2c(=O)cc(N3CCN(Cc4ccccc4)CC3)[nH]c2=O)cc1,?,.,.,/,.
CCN(CC)c1ccc2cc(C(=O)Nc3ccccn3)c(=O)oc2c1,160.7,.,.,.,61.5
CCN1C(=O)CC(C(=O)OC)=C1C,.,.,.,.,.
CCCC(=O)N1CCC1(C)C(=O)NS(=O)(=O)c1ccc(F)cc1F (stereo unspecified),/,/,.,/,/
COc1ccc(NC(=O)CN2C(=O)NC(c3ccccc3)(c3ccccc3)C2=O)cc1,.,/,.,/,/
O=[N+]([O-])c1ccc(-c2cn3nc(-c4ccccc4)c(-c4ccccc4)nc3n2)cc1,42,.,?,.,.
O=C(NNC(=O)C1[C@H]2CCCC[C@@H]12)c1ccc(=O)oc1 (stereo partly specified),.,.,.,.,82
COc1ccc(CNC(=O)C2CCN(C(=O)N3CCOc4ccc(C)cc43)CC2)cc1,/,.,/,.,.
O=c1nccc(NCc2ccco2)[nH]1,.,.,.,.,.
O=S(=O)(NCCNc1ncc(C(F)(F)F)cc1Cl)C(F)(F)F,.,.,.,.,.
Cc1ccc(C(=O)/C=C/c2cn(CN3CCN(C)CC3)c3ccccc23)cc1,72.5,.,.,.,.
CCN(C(=O)CSc1nc2ccccc2c(=O)n1-c1cccc(C)c1)C1CCS(=O)(=O)C1 (stereo unspecified),.,.,.,.,.
COc1ccc(NC(=O)c2ccc(COc3ccccc3OC)o2)cc1OC,13,.,/,.,.
COC(=O)c1ccc(C(=O)OC)c(NC(=S)N2CCN(C)CC2)c1,31.7,.,.,.,.
C[C@@H]1CCCN1[C@@H]1CS(=O)(=O)N[C@H]1COCc1ccccc1,/,/,.,/,/
COc1ccc(OC)c(NC(=O)c2cc3c(=O)n4ccccc4nc3n2C)c1,.,.,.,/,.
COc1ccc(NC(=O)CN2C(=O)NC(c3ccccc3)(c3ccccc3)C2=O)cc1OC,31,/,.,/,/
CCN1CCc2c(sc(NC(=S)NC(=O)c3ccco3)c2C(N)=O)C1,163,.,.,.,58
COc1ccc(C2C3=C(CCCC3=O)N(CC(=O)O)C3=C2C(=O)CCC3)cc1Cl,111.6,/,+,/,/
CC(=O)Cn1cnc2c(sc3nc(C)cc(C)c32)c1=O,.,.,.,.,.
CCOC(=O)c1c(NC(=O)C(F)(OC)C(F)(F)F)sc2c1CCN(C)C2 (stereo unspecified),76,.,/,84,62
Cc1nc2ccc3nc(NC(=O)C4COc5ccccc5O4)sc3c2s1 (stereo unspecified),.,.,.,.,.
O=[N+]([O-])c1cccc(-c2cn3nc(-c4ccccc4)c(-c4ccccc4)nc3n2)c1,70,.,.,.,.
C=CCNC(=O)C(C)N1C(=O)c2ccccc2C1=O (stereo unspecified),.,.,.,.,.
COc1ccc(-c2cc(-c3ccco3)[nH]c(=O)c2C#N)cc1,.,.,.,.,86
SMILES,RanGTP-Imp inh,Hck-Nef inh,CaV13 ICDI inh,Runt-CBFb FRET,Runt-SMMHC FRET
COc1cc(C(=O)N2CCc3ccccc32)cc(OC)c1OC,.,/,.,/,/
Cc1ccc(S(=O)(=O)/C(C#N)=C/c2c(N3CCC(C(N)=O)CC3)nc3c(C)cccn3c2=O)cc1,.,.,.,.,.
Cc1c(CC(=O)O)c(=O)oc2c(C)c3occ(-c4ccccc4)c3cc12,19,/,.,/,/
Cc1ccc(OCC(=O)Nc2nnn(C)n2)c(C)c1,.,.,/,.,.
O=C(O)c1ccc(Nc2cccc(F)c2)c([N+](=O)[O-])c1,.,/,.,/,/
COc1ccc(CCNC(=O)c2cc3c(=O)n4cccc(C)c4nc3n(CC3CCCO3)c2=N)cc1 (stereo unspecified),.,/,.,/,/
CCCN(CCC)c1ccc(/C=C/c2ccc3cc(OCC)ccc3n2)cc1,21,.,.,.,.
Cc1ccc2nc(NC(=O)C3CCCN(S(=O)(=O)c4cnc[nH]4)C3)sc2c1 (stereo unspecified),.,.,.,.,.
Cc1ccc(C)n1-c1nccc(-c2ccco2)n1,.,.,.,.,86
CCC(=O)Oc1ccc2c(c1)O/C(=C\c1ccco1)C2=O,.,.,.,.,81
O=C(NC(=S)Nc1ccccc1)c1cc([N+](=O)[O-])ccc1N1CCOCC1,.,.,.,.,.
COc1cc(/C=C2\SC(c3ccc(C)cc3)=NC2=O)cc(OC)c1O,.,.,.,.,.
Cc1cccc(N(Cc2ccccc2)C(=O)c2ccc(C)c(S(=O)(=O)N3CCOCC3)c2)c1,/,/,.,/,/
CC(OC(=O)/C(C#N)=C/c1ccc(N(C)C)cc1)C(=O)N(C)Cc1ccccc1 (stereo unspecified),81,/,/,/,/
Cc1cc(C)n2nc(SCC(=O)c3ccc[nH]3)nc2n1,.,.,.,.,.
Cc1cccc2cc3c(NC(=O)C(C)(C)C)nn(CC(C)C)c3nc12,80,/,.,/,/
O=C(Nc1ccc(O)c(-c2nc3ccccc3s2)c1)c1cccs1,.,.,.,.,.
COc1cc(/C=N/OCC(=O)Nc2cc(C)cc(C)c2)ccc1OCc1ccc(Cl)cc1,26,.,.,.,.
CC(=O)c1cccc(NC(=O)Nc2c(C)nn(C)c2C)c1,63,.,.,.,.
COc1ccc(-c2nnc(SCC(=O)c3ccc(C)o3)o2)cc1,.,.,.,.,.
O=c1[nH]c(SCc2ccccc2)nc2c1cnn2-c1ccc(F)cc1,28,.,.,.,.
CC(=O)Nc1ccc(S(=O)(=O)C(C#N)c2nc3ccccc3nc2NCCCO)cc1 (stereo unspecified),.,165,.,.,.
Cc1cc(/C=C2\SC(=S)N(Cc3ccco3)C2=O)c(C)n1-c1cccnc1,21,.,.,.,.
CC1C(=O)OC(c2ccc(Br)cc2)C(C)(C)C1=O (stereo unspecified),.,.,.,.,.
CC1(C)CC(=O)C=C(Nc2cccc(F)c2)C1,28,/,.,/,/
N#Cc1cc2c(=O)n3ccccc3nc2n(Cc2ccco2)c1=NC(=O)c1ccco1,56,.,.,.,/
CN1CCN(Cc2c(O)ccc3cc(-c4ccccn4)c(=O)oc23)CC1,144,.,.,.,91
CN(C(=O)c1ccc(NC(=O)C2CC=CCC2C(=O)O)cc1)c1ccccc1 (stereo unspecified),25,.,.,.,.
CCn1nc(NC(=O)C(C)C)c2cc3cccc(C)c3nc21,48,/,.,/,/
CCOC(=O)c1c(NC(=S)Nc2ccc(C)cc2)sc2c1CCC2,.,.,.,.,.
